Published values gathered from unrelated publications.
JAK2: Tyrosine-protein kinase JAK2 (JAK2, Homo sapiens, UniProt O60674)
JAK2 JH1: Tyrosine-protein kinase JAK2, JH1 (JAK2, Homo sapiens, UniProt O60674)

SMILES	target	test	conditions	measurement	result
Cc1nn(CC(F)(F)F)cc1Nc1ncc(C2CC2)c(NCc2ccc(S(N)(=O)=O)cc2)n1	JAK2	enzyme activity, inhibitor, radiometric	1 µM	remaining activity	100%
O=C(CSc1nc2nccnc2c(=O)n1CCc1ccccc1)Nc1nccs1	JAK2	enzyme activity, inhibitor	10 µM	inhibition	-4%
O=C(NCCCNc1ccnc(Nc2cccc(NC(=O)N3CCCC3)c2)n1)C1CCC1	JAK2	enzyme activity, inhibitor, radiometric	1 µM	remaining activity	88%
Cc1ccc(Nc2nccc(N(C)c3ccc4c(C)n(C)nc4c3)n2)cc1S(N)(=O)=O	JAK2	enzyme activity, inhibitor	0.3 µM	inhibition	12%
Cc1nn(CC(F)(F)F)cc1Nc1nccc(NCc2ccc(S(N)(=O)=O)cc2)n1	JAK2	enzyme activity, inhibitor, radiometric	1 µM	remaining activity	95%
Cc1nc(N2CC[C@@H](O)C2)ncc1-c1cc(C(F)(F)F)cc2[nH]ncc12	JAK2 JH1	binding, competition with immobilised ligand	1 µM	remaining binding	61%
Cc1ccc(C(=O)NCc2ccsc2)cc1C#Cc1cn(C(C)C)c2ncnc(N)c12	JAK2	enzyme activity, inhibitor	1 µM	activity vs control	100%
Nc1ncnc2occ(-c3ccc(NC(=O)Nc4cc(C(F)(F)F)ccc4F)cc3)c12	JAK2 JH1	cell-free assay, inhibitor	20 µM	remaining signal	2%
Cc1nn(CC(F)(F)F)cc1Nc1ncc(C2CC2)c(NCCCNC(=O)C2CCC2)n1	JAK2	enzyme activity, inhibitor, radiometric	1 µM	remaining activity	99%
CN1CC(Oc2cnc(C#N)cc2-c2ccn3nc(NC(=O)C4CC4)cc3c2)C1	JAK2	enzyme activity, inhibitor	1 µM	inhibition	-20%
COc1cc2nccc(Oc3ccc(NC(=O)c4c5n(n(-c6ccc(F)cc6)c4=O)CCCC5)cc3)c2cc1OC	JAK2	enzyme activity, inhibitor	0.1 µM	inhibition	10%
c1cnn2ncc(-c3ccnc(N4CCC45COC5)n3)c2c1	JAK2 JH1	cell-free assay	1 µM	remaining signal	74%
COc1cc2ncnc(Nc3ccc(Oc4ccccc4)c(C)c3C)c2cc1OC	JAK2 JH1	enzyme activity, inhibitor	1 µM	inhibition	-2%
Cc1c[nH]c2nccc(Oc3c(F)cc(Nc4cc(Cl)nc(N)n4)cc3F)c12	JAK2 JH1	cell-free assay, competition with immobilised ligand	0.1 µM	remaining binding	75%
C[C@@H]1CCN(c2nccc(-c3cnn4ncccc34)n2)C1	JAK2 JH1	cell-free assay	1 µM	remaining signal	90%
Cc1nn(CC(F)(F)F)cc1Nc1ncc(Br)c(NCCCNC(=O)C2CCC2)n1	JAK2	enzyme activity, inhibitor, radiometric	1 µM	remaining activity	67%
CCS(=O)(=O)c1cc2cc(C[C@](O)(CC(C)(C)c3ccc(F)cc3C(N)=O)C(F)(F)F)[nH]c2cn1	JAK2 JH1	cell-free assay, competition with immobilised ligand	1 µM	remaining binding	53%

SMILES	target	test	conditions	measurement	result
O=C1NC(=O)c2cc(Nc3ccc(F)cc3)c(Nc3ccc(F)cc3)cc21	JAK2	cell-free assay	0.5 µM	remaining signal	94.6%
O=C1CCc2cc(Nc3cc(OC4CCOCC4)c([N+](=O)[O-])cc3Cl)ccc2N1	JAK2 JH1	cell-free assay, competition with immobilised ligand	1 µM	remaining binding	100%
CCOc1cc(-c2nncn2C)ccc1Nc1ncc2cc(C)nc(NCC(C)(C)C)c2n1	JAK2	enzyme activity, inhibitor, FRET	1 µM	inhibition	< 15%
CCCS(=O)(=O)Nc1ccc(F)c(C(=O)c2c[nH]c3ncc(-c4ccc(Cl)cc4)cc23)c1F	JAK2	enzyme activity, inhibitor	1 µM	inhibition	< 10%
COCCOc1nc(-c2ccc(Cl)nc2)nc2c1CN(C(=O)c1ncn3ccccc13)CC2	JAK2 JH1	cell-free assay, competition with immobilised ligand	0.1 µM	remaining binding	100%
Nc1nc(Nc2ccc(S(N)(=O)=O)cc2)nn1C(=O)c1c(F)cccc1F	JAK2	cell-free assay	0.5 µM	remaining signal	19.2%
Cc1nn(CC(F)(F)F)cc1Nc1ncc(C2CC2)c(NCCc2c[nH]cn2)n1	JAK2	enzyme activity, inhibitor, radiometric	1 µM	remaining activity	123%
CNC(=O)c1cc(Oc2ccc(NC(=O)Nc3ccc(Cl)c(C(F)(F)F)c3)cc2)ccn1	JAK2	cell-free assay	0.5 µM	remaining signal	98.2%
CC(=O)Nc1c(C(C)=O)c(=O)n(C)c2nc(-c3ccc(Cl)cc3Cl)c(-c3ccc(Cl)cc3)cc12	JAK2 JH1	cell-free assay, competition with immobilised ligand	1 µM	remaining binding	100%
COc1cc2ncnc(Nc3ccc(Oc4ccccc4)cc3C)c2cc1OC	Tyrosine-protein kinase JAK2, JH1 (JAK2, Homo sapiens, UniProt O60674, V617F)	enzyme activity, inhibitor	1 µM	inhibition	-11%
O=C1Nc2ccc(Cl)cc2C1=Cc1cc(Cl)c(O)c(Cl)c1	JAK2	cell-free assay	0.5 µM	remaining signal	91.1%
CS(=O)(=O)c1cc(C2(NC(=O)c3cncc4c3cnn4-c3ccc(F)cc3)CC2)ccn1	JAK2 JH1	cell-free assay, competition with immobilised ligand	1 µM	remaining binding	100%
Cc1ccc(NC(=O)c2ccc(C)c(C(F)(F)F)c2)cc1C#Cc1nn(C2CCC(O)CC2)c2ncnc(N)c12 (stereo not drawn)	JAK2	cell-free assay	10 µM	remaining signal	64%
COc1cc(Nc2cnc(C#N)c(O[C@H](C)CN(C)C)n2)ncc1-c1cnn(C)c1	JAK2	enzyme activity, inhibitor, radiometric	1 µM	remaining activity	71%
NS(=O)(=O)c1cc(NC(=O)C2(c3ccccc3Cl)CC2)ccc1Oc1cccc(Cl)c1	JAK2 JH1	cell-free assay, competition with immobilised ligand	1 µM	remaining binding	100%
FC(F)(F)Oc1cccc(-c2cnc3ccc(-c4ccncc4)nn23)c1	JAK2	enzyme activity, inhibitor, radiometric	5 µM	activity vs control	72%
